Source: article PMC10209927 (Russian Journal of General Chemistry, 2023)

Assays:
[1] = target: T1, aldehyde reductase (ALR1) (Homo sapiens, UniProt P14550); assay: In vitro aldehyde reductase; format: biochemical
T1 sequence (P14550 1-325): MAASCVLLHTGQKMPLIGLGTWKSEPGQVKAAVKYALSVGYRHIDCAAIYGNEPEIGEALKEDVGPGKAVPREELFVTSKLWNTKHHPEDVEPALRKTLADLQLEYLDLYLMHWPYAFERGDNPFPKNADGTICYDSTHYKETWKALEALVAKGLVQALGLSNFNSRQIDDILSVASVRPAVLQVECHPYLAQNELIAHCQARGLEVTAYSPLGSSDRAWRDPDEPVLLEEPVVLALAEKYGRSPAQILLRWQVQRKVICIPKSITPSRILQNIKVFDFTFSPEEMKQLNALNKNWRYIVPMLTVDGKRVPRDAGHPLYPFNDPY
Method in brief: (§1)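 Enzymes isolated and purified by earlier reported methods, ALR1 at 2.19 μg/well and ALR2 at 1.85 μg/well. Test compound (20 µL of 1 mM solution) was preincubated with the enzyme in 100 mM KH2PO4, pH 6.2, at 37°C for 10 min. Then substrate (50 mM as added) and NADPH (0.5 mM as added) were introduced. OD340 was read after 30 min. % inhibition = 100 − (A test/A control × 100). IC50 ± SEM was determined for compounds with >50% inhibition.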

[2] = target: aldose reductase (ALR2) (Homo sapiens, UniProt P15121); assay: In vitro aldose reductase; format: biochemical
Method in brief: as §1

| IC50 [1] | IC50 [2] | Structure (SMILES) |
| --- | --- | --- |
| 90 ± 0.56 µM | 28 ± 1.23 µM | O=C1N=C(Nc2ccccc2)S/C1=C\c1ccccc1OCc1cn(Cc2cccc(Cl)c2)nn1 [Compound 9b, (Z)-5-(2-{[1-(3-Chlorobenzyl)-1H-1,2,3-triazol-4-yl]methoxy}benzylidene)-2-(phenylamino)thiazol-4(5H)-one] |
| – | 10 ± 1.56 µM | O=C1N=C(Nc2ccccc2)S/C1=C\c1ccccc1OCc1cn(Cc2ccc(Cl)cc2)nn1 [Compound 9c, (Z)-5-(2-{[1-(4-Chlorobenzyl)-1H-1,2,3-triazol-4-yl]methoxy}benzylidene)-2-(phenylamino)thiazol-4(5H)-one] |
